From ChEMBL document CHEMBL4765486, “Novel Nonsecosteroidal Vitamin D Receptor Modulator Combined with Gemcitabine Enhances Pancreatic Cancer Therapy through Remodeling of the Tumor Microenvironment” (J Med Chem, 2021)
Activity calls are given as the source filed them. Unless noted, no cut-off for these calls is given here.

What was measured:
[1] = Cytotoxicity against rat LTC-14 cells assessed as reduction in cell proliferation incubated for 24 hrs by MTT assay; format: cell-based; details: LTC-14, 24 h
LTC-14 [2] = experiment: Inhibition of rat LTC-14 cell activation assessed decrease in TGF-beta1 induced Colla1 mRNA expression at 0.5 uM incubated for 24 hrs by q-PCR analysis; format: functional
How it was run: (§1)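 Immortalized rat PSC line LTC-14, about 1×10^5 cells per well, was grown 24 h at 37 °C in 5% CO2. Cells then received compound (0.5 μM) plus TGF-β1 for 24 h; TGF-β1 is stated as 0.5 ng/mL in the text and 5 ng/mL in the methods. Col1a1 and Acta2 mRNA were measured by RT-qPCR. Mean ± SD versus TGF-β1 alone.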

LTC-14 [3] = experiment: Inhibition of rat LTC-14 cells activation assessed decrease in TGF-beta1 induced Acta2 mRNA expression at 0.5 uM incubated for 24 hrs by q-PCR analysis; format: functional, cell-based; how it was run: as §1
LTC-14 [4] = experiment: Inhibition of rat LTC-14 cells activation assessed decrease in TGF-beta1 induced collagen 1 protein expression at 0.5 uM incubated for 24 hrs by Western blot analysis; format: functional, cell-based
How it was run: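 LTC-14 cells were treated for 24 h with compound (0.5 μM) plus TGF-β1 (0.5 ng/mL in the text, 5 ng/mL in the methods). Lysates were run on 10% SDS-PAGE, transferred to PVDF and probed with rabbit anti-collagen I, with β-actin as reference. Bands were quantified by densitometry versus TGF-β1 alone.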

[5] = Cytotoxicity against rat DSL-6A/C1 cells assessed as reduction in cell proliferation at 0.5 uM incubated for 24 hrs by MTT assay; format: cell-based; details: dsl-6a/c1, 24 h
[6] = biological target: T1, Vitamin D3 receptor (Homo sapiens) (UniProt P11473); experiment: Agonist activity at VDR (unknown origin) expressed in HEK293 cells co-transfected with pGL4.27-SPP3-Luc and CMV-hRXRalpha and pCMX-Renilla plasmids after 24 hrs by dual luciferase reporter gene assay; format: cell-based; details: filed as agonist, dose 0.0001-1 µM
T1 sequence (whole entry): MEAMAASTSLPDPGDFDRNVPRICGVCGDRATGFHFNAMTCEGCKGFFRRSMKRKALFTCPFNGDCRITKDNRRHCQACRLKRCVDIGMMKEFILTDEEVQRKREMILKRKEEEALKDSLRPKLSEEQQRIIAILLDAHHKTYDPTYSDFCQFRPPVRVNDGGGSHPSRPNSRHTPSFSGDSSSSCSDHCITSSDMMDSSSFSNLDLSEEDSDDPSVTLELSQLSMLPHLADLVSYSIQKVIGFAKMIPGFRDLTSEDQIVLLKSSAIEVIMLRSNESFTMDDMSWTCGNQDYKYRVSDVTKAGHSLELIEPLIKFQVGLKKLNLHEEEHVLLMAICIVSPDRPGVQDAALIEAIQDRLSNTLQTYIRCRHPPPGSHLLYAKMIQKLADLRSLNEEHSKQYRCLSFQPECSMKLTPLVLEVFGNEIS
How it was run: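 HEK293 cells in 48-well plates were transfected per well with 40 ng TK-Spp×3-LUC reporter, 20 ng pCMX-Renilla, 30 ng pENTER-CMV-hRXRα and 100 ng pCMX-VDR using Lipofectamine 2000. Compounds were added 8 h post-transfection, and dual-luciferase activity was read 24 h later. Firefly signal was normalised to Renilla. The experiment was run three times.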

Mus musculus [7] = experiment: (§2) Inhibition of GFP-tagged rat LTC-14 cells activation in BALB/c nude mouse xenografted along with luciferase-tagged DSL-6A/C1-Luc cells assessed as reduction in alpha-smooth muscle actin expression in tumor at 60 ug/kg, ip administered once every 3 days for 12 days coadministered with gemcitabine at 100 mg/kg and measured after 3 days post last dose and by DAPI staining based laser confocal scanning microscopy; format: functional, organism-based; details: dose 60.0 µg/kg, time 12.0 day
How it was run: (§3)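 Tumours were taken from orthotopic co-inoculated nude mice given gemcitabine 100 mg/kg plus compound (500 μg/kg) or calcipotriol (60 μg/kg) ip for 12 days. Sections were fixed in 4% PFA, permeabilised with 0.5% Triton X-100 and blocked in 5% BSA. They were incubated with anti-α-SMA overnight at 4 °C, then an Alexa Fluor 594 secondary for 1 h at 37 °C, DAPI-counterstained and imaged by confocal microscopy.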

DSL-6A/C1 [8] = experiment: (§4) Potentiation of gemcitabine-induced antitumor activity against rat DSL-6A/C1-Luc cells and LTC-14-GFP cells co-inoculated in orthotropic xenograft BALB/c nude mouse model of pancreatic cancer assessed as reduction in tumor volume at 60 ug/kg, ip administered once every 3 days for 12 days coadministered with gemcitabine at 100 mg/kg and measured after 3 days post last dose by IVIS optical imaging analysis; format: functional, organism-based; details: dose 60.0 µg/kg, time 12.0 day
How it was run: (§5)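 DSL-6A/C1-luci and LTC-14-GFP cells were co-inoculated orthotopically into the pancreas of nude mice, n=5 per group. Treatment began 7 days after grafting (methods) or 14 days (text). Gemcitabine 100 mg/kg ip every 3 days, alone or with compound 500 μg/kg or calcipotriol 60 μg/kg in ethanol/polyoxyethylene castor oil/saline (1:1:18), for 12 days. Tumour growth was followed by bioluminescence imaging.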

[9] = biological target: T1, Vitamin D3 receptor (Homo sapiens); experiment: Binding affinity to VDR (unknown origin) at 1 uM by fluorescence polarization assay relative to calcipotriol; details: filed as agonist
How it was run: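 PolarScreen VDR competitor fluorescence polarization assay with compounds at 1 μM in triplicate. Read-out used 535 nm excitation and 590 nm emission filters.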

LTC-14 [10] = experiment: Inhibition of rat LTC-14 cells interaction with DSL-6A/C1 cells in conditioned media assessed as inhibition of PDGF-A protein expression at 0.5 uM measured after 24 hrs by Western blot analysis; format: functional, cell-based
How it was run: (§6)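 LTC-14 cells were treated for 24 h with DSL-6A/C1 conditioned medium plus compound (0.5 μM). Proteins were separated on 10% SDS-PAGE, transferred to PVDF and probed with rabbit anti-PDGF-A or anti-POSTN, with β-actin as loading reference.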

LTC-14 [11] = experiment: Inhibition of rat LTC-14 cells interaction with DSL-6A/C1 cells in conditioned media assessed as inhibition of POSTN protein expression at 0.5 uM measured after 24 hrs by Western blot analysis; format: functional, cell-based; how it was run: as §6
LTC-14 [12] = experiment: Inhibition of rat LTC-14 cells activation assessed as inhibition of PDGFA mRNA expression at 0.5 uM treated under conditioned media of DSL-6A/C1 cells for 24 hrs by q-PCR analysis; format: functional, cell-based
How it was run: (§7)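 LTC-14 PSCs were exposed for 24 h to conditioned medium from rat DSL-6A/C1 cancer cells containing compound at 0.5 μM. Pdgfa, Pdgfb, Fgf2, Hgf and Periodin mRNA were quantified by RT-qPCR. Three repeats, mean ± SD versus CM alone.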

LTC-14 [13] = experiment: Inhibition of rat LTC-14 cells activation assessed as inhibition of PDGFB mRNA expression at 0.5 uM treated under conditioned media of DSL-6A/C1 cells for 24 hrs by q-PCR analysis; format: functional, cell-based; how it was run: as §7
LTC-14 [14] = experiment: Inhibition of rat LTC-14 cells activation assessed as inhibition of Fgf mRNA expression at 0.5 uM treated under conditioned media of DSL-6A/C1 cells for 24 hrs by q-PCR analysis; format: functional, cell-based; how it was run: as §7
LTC-14 [15] = experiment: Inhibition of rat LTC-14 cells activation assessed as inhibition of Hgf mRNA expression at 0.5 uM treated under conditioned media of DSL-6A/C1 cells for 24 hrs by q-PCR analysis; format: functional, cell-based; how it was run: as §7
LTC-14 [16] = experiment: Inhibition of rat LTC-14 cells activation assessed as inhibition of Periodin-mRNA expression at 0.5 uM treated under conditioned media of DSL-6A/C1 cells for 24 hrs by q-PCR analysis; format: functional, cell-based; how it was run: as §7
Vitamin D3 receptor = biological target: T2, Vitamin D3 receptor (Homo sapiens, UniProt P11473); experiment: Binding affinity to VDR (unknown origin) by fluorescence polarization assay
T2 sequence (P11473 whole entry): T1 sequence (whole entry)
How it was run: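 Competitive VDR binding was measured by PolarScreen fluorescence polarization, in triplicate.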

DSL-6A/C1 [17] = experiment: Antiproliferative activity against rat DSL-6A/C1 cells assessed as reduction in cell viability at 0.5 uM incubated for 24 hrs compound treated LTC-14-CM cells by MTT assay; format: functional, cell-based
How it was run: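 LTC-14 PSCs were pretreated with compound for 24 h. Their collected supernatant was used to culture DSL-6A/C1 cells, and proliferation was read by MTT: 4 h incubation with MTT (5 mg/mL stock), absorbance at 570 nm. Run in triplicate, compared with untreated PSC-CM.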

DSL-6A/C1 [18] = experiment: Antiproliferative activity against rat DSL-6A/C1 cells assessed as reduction in cell viability at 0.5 uM treated with conditioned media of LTC-14 cells for 24 hrs by MTT assay; format: functional, cell-based
How it was run: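 Rat pancreatic cancer DSL-6A/C1 cells were cultured in supernatant from LTC-14 PSCs (PSC-CM) with compound added at 0.5 μM for 24 h. Viability was then read by MTT: 4 h incubation with MTT (5 mg/mL stock), absorbance at 570 nm. Run in triplicate, compared with PSC-CM alone.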

LTC-14 [19] = experiment: Inhibition of rat LTC-14 cells activation assessed as reduction in ECM deposition resulting in doxorubicin accumulation in PSC spheres pretreated with compounds followed by doxorubicin addition by laser confocal microscopy analysis; format: functional, cell-based
How it was run: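 LTC-14 cells were grown in 3D culture to form PSC spheres and treated with compounds. Fluorescent doxorubicin was then added, and its penetration into the spheres was imaged by laser confocal microscopy. Three repeats, versus untreated control.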

DSL-6A/C1 [20] = experiment: as §4, with “against luciferase-tagged” for “against”, “DSL-6A/C1” for “DSL-6A/C1-Luc”, “GFP-tagged LTC-14” for “LTC-14-GFP”, “500” for “60”; format: functional, organism-based; details: dose 500.0 µg/kg, time 12.0 day; how it was run: as §5
Mus musculus [21] = experiment: as §2, with “500” for “60”, “mg/kg” for “mg/kg and measured after 3 days post last dose and”; format: functional, organism-based; details: dose 500.0 µg/kg, time 12.0 day; how it was run: as §3
DSL-6A/C1 [22] = details: Rattus norvegicus, dose 100.0 mg/kg, time 12.0 day

With `C=C1/C(=C/C=C2\CCC[C@]3(C)[C@@H]([C@H](C)/C=C/[C@@H](O)C4CC4)CC[C@@H]23)C[C@@H](O)C[C@@H]1O` as the compound, how does the IC50 [1] read?
The IC50 was greater than 10 µM.

What about the inhibition (LTC-14 [2]) of the same compound?
The inhibition was “Active”.

And the inhibition (LTC-14 [3])?
The inhibition was “Active”.

And the inhibition (LTC-14 [4])?
Its inhibition is “Active”.

What about the Activity [5] of the same compound?
Its Activity is “Non-Toxic”.

And the Activity [6]?
The Activity was “Dose-dependent effect”.

What about the inhibition (Mus musculus [7]) of the same compound?
The inhibition was “Active”.

And the Activity (DSL-6A/C1 [8])?
The Activity was “Active”.

For `CCn1cc(C(CC)(CC)c2ccc(OCC(C)O)c(C)c2)cc1C(=O)NCC(O)CO` (centres undefined), which RBA [9] is on record?
The RBA was 86%.

What about the IC50 [1] of the same compound?
The IC50 was greater than 10 µM.

What about the inhibition (LTC-14 [2]) of the same compound?
Its inhibition is “Active”.

And the inhibition (LTC-14 [3])?
Its inhibition is “Active”.

And the inhibition (LTC-14 [4])?
Its inhibition is “Active”.

And the inhibition (LTC-14 [10])?
The inhibition was “Active”.

And the inhibition (LTC-14 [11])?
The inhibition was “Active”.

What about the inhibition (LTC-14 [12]) of the same compound?
Its inhibition is “Active”.

What about the inhibition (LTC-14 [13]) of the same compound?
The inhibition was “Active”.

And the inhibition (LTC-14 [14])?
Its inhibition is “Active”.

What about the inhibition (LTC-14 [15]) of the same compound?
Its inhibition is “Active”.

And the inhibition (LTC-14 [16])?
Its inhibition is “Active”.

What about the Activity [5] of the same compound?
The Activity was “Non-Toxic”.

What about the IC50 (Vitamin D3 receptor) of the same compound?
Its IC50 is 81.6 nM.

What about the Activity (DSL-6A/C1 [17]) of the same compound?
Its Activity is “Active”.

What about the Activity (DSL-6A/C1 [18]) of the same compound?
Its Activity is “inactive”.

And the inhibition (LTC-14 [19])?
Its inhibition is “Active”.

And the Activity [6]?
Its Activity is “Dose-dependent effect”.

And the TGI (DSL-6A/C1 [20])?
Its TGI is “Active”.

What about the inhibition (Mus musculus [21]) of the same compound?
The inhibition was “Active”.

Which TGI (DSL-6A/C1 [22]) does the source give for `Nc1ccn([C@@H]2O[C@H](CO)[C@@H](O)C2(F)F)c(=O)n1` here?
The TGI was “inactive”.
